# HUVEC prolif 384 – inhibitors of human endothelial cell proliferation; actives 1.1% (n = 86,000); viability, % at 10 µM (by protocol); AID 648; HUVEC proliferation, CellTiter-Glo luminescence, 72 h; active compounds read low;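 active means viability at or below 30%; inactive means viability above 30%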
# Fibroblast inh – blocks proliferation of human lung fibroblasts; viability, % at 10 µM; actives 1.1% (n = 85,000); LL 47 human lung fibroblast viability, ATP luminescence; active compounds read low;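 active means viability at or below 50% in the single dose screen; inactive means viability above 50%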;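 further: compound exposure lasted 72 h before the ATP readout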
#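 test system = LL 47 human lung fibroblasts | amount = 1,150 fibroblasts seeded per well | medium = 15% FBS in IMEM | times = overnight cell rest, 72 h compound treatment at 37 °C | measured by = CellTiter-Glo luminescence measuring cellular ATP | read-out = viability percentage against median untreated-cell control | benchmarks = cell-only wells, no compound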
# HCT116 PTEN-null – growth suppressors of cells with PTEN tumor suppressor deletion; HCT116 PTEN-null viability, CellTiter-Glo, 60 h; active compounds read low; viability, % at 10 µM; actives 1.2% (n = 140,000); AID 827;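 active means viability at or below a set limit, 4 SD under the median of all tested compounds, cut at about 3.7% in these data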;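 further: PTEN knockout HCT116 line with beta catenin targeted HCT116 as companion control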
# H69AR inhibit – growth inhibitors of human H69AR lung tumor cells; actives 6% (n = 85,000); viability, % at 10 µM; H69AR lung tumor viability, ATP luminescence, 72 h; active compounds read low;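 active means viability at or below 40%; inactive means viability above 40%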;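 further: multidrug resistant small cell line overexpressing MRP-1 efflux transporter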
# Cav32 inh – human Cav3.2 channel inhibition, primary screen; O95180; Cav3.2-expressing cells, Fluo-4 calcium fluorescence FDSS; active compounds read low; B-score at 10 µM; actives 4% (n = 100,000); AID 449739;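 active means single-dose well whose peak fluorescence ratio is a statistical outlier from its plate by either plate-standardised score or position-corrected B-score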
# bCat KO growth – beta-catenin-lacking colon tumor cell growth suppression | AID 818 | HCT116 beta-catenin knockout viability, CellTiter-Glo, 60 h; active compounds read low | viability, % at 10 µM | actives 1.5% (n = 140,000);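 active means viability at or under a set limit, the compound median less 4 SD, cut at about 6% in these data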
# A number is an active result; – = inactive; · = no result shown. Sampled rows, rich in hits. Any-hit rate of the full collection: about 7.1%.
SMILES,HUVEC prolif 384,Fibroblast inh,HCT116 PTEN-null,H69AR inhibit,Cav32 inh,bCat KO growth
O=Cc1ccc(Sc2nnc(-c3ccccc3)o2)c([N+](=O)[O-])c1,2.4,–,–,2.0,–,–
Cc1ccc(NC(=S)NNC(=O)c2ccc(N3CCOCC3)c([N+](=O)[O-])c2)cc1C,·,·,–,·,·,–
CCOc1ccc(N(CC(=O)N2CCc3ccccc32)S(=O)(=O)c2c(C)noc2C)cc1,–,–,–,–,–,–
COc1cc2c3nnc(-c4ccc(F)cc4)c-3cn(Cc3ccc(C)cc3)c2cc1OC,–,–,–,–,-5.8,–
Oc1ccccc1-c1nc(NCC2CCCO2)c2ccccc2n1 (stereo not drawn),–,–,–,35.5,–,–
Cc1ccc(NC(=O)C(Nc2cccc(C)c2)c2ccccc2)cc1 (stereo not drawn),·,·,–,·,·,–
Cn1c(=O)[nH]c(=O)c2c1nc(N1CCN(c3cccc(Cl)c3)CC1)n2CCCc1ccccc1,–,–,–,·,–,–
COc1ccc(-c2csc3ncnc(NCCN4CCOCC4)c23)cc1,–,–,–,21,–,–
Cc1cccc(/C=N\NC(=O)c2sccc2-n2cccc2)c1,·,·,–,·,-4.1,–
NS(=O)(=O)c1ccc(CCNC(=O)COC(=O)C2CCCN2C(=O)c2cccs2)cc1 (stereo not drawn),–,–,–,–,–,–
CCOc1ccc(C(=O)C(CCC(CN(C)C)C(=O)c2ccc(OCC)cc2)CN(C)C)cc1 (stereo not drawn),·,·,1.3,·,·,1.1
Oc1ccccc1/C=N/n1cnn(Cc2ccccc2Cl)c1=S,·,·,–,·,·,–
N#CC1=C(N)Oc2ccc3ccc(O)cc3c2C1c1ccsc1 (stereo not drawn),·,·,–,·,·,–
COc1cccc2cc(C(N)=O)/c(=N/NC(=O)COc3ccc(Cl)cc3)oc12,·,·,–,·,·,–
O=S(=O)(c1ccc(Br)cc1)N1CCCC1c1nc2ccccc2s1 (stereo not drawn),·,·,–,·,-4.6,–
COc1ccccc1C1C2C(=O)N(c3ccccc3)C(=O)C2ON1c1ccccc1 (stereo not drawn),–,–,–,–,–,–
CCOC(=O)c1c(N)sc(-c2ccccc2)c1C,–,–,–,–,–,–
Cc1ccc(C2CC(c3cccs3)=NN2C(=O)CSC2=NN3CCCC(=O)N=C3S2)cc1 (stereo not drawn),–,–,–,11.2,–,–
O=C1c2ccccc2C(=O)N1CC(O)CNc1ccc(Br)cc1 (stereo not drawn),·,·,–,·,·,–
Cc1cc(/C=N\NC(=O)CC(=O)NC2CCCCC2)c(C)n1-c1ccc(Cl)cc1,·,·,–,·,-5.7,–
O=C(Nc1nnc(-c2cccs2)o1)c1cc(-c2ccccc2)nc2ccccc12,·,·,–,·,·,–
CCOc1cc(NC(=O)c2ccco2)c(OCC)cc1NC(=O)COc1ccccc1C,–,–,·,20,·,·
COc1ccc(-n2c(CNc3ccc(C)cc3)nnc2SCc2ccccc2)cc1,·,·,–,·,·,–
COc1ccccc1-n1c(SCC(=O)c2ccc(O)cc2O)nc2cc([N+](=O)[O-])ccc21,·,·,–,·,·,–
O=C(c1cc(-c2cccs2)nc2ccccc12)N1CCN(S(=O)(=O)c2ccccc2)CC1,–,–,–,–,-4.3,–
SMILES,HUVEC prolif 384,Fibroblast inh,HCT116 PTEN-null,H69AR inhibit,Cav32 inh,bCat KO growth
CCN(CC)S(=O)(=O)c1cccc(NC(=O)C(=O)c2c(-c3ccccc3)cc3ccccn23)c1,·,·,–,·,·,–
CCOC(=O)c1oc2ccccc2c1CSc1nnc(-c2ccco2)o1,–,–,–,–,–,–
Cc1ccc(/C=C/C(=O)c2ccccc2)cc1,–,49,0.4,–,–,0.9
O=C(CC1NC(=O)NC1=O)Nc1ccc(Cl)cc1 (stereo not drawn),–,–,–,–,–,–
Cc1ccc(C)c(NC(=S)NC(NC(=O)N(C)C)C(Cl)(Cl)Cl)c1 (stereo not drawn),·,·,–,·,–,–
O=c1c2ccccc2nc(N2CCN(c3ccccc3)CC2)n1Cc1ccccc1,–,–,–,–,-5.38,–
CCCCNC(=O)C1CCCN1C(=O)Nc1ccccc1 (stereo not drawn),–,–,–,–,–,–
CCOC(=O)N1CCC(n2c(SCC(=O)N3CCC(C)CC3)nc3ccccc3c2=O)CC1,–,–,–,30.3,–,–
CCOC(=O)c1c(N)sc2c(OC)c(Br)ccc12,27,–,–,–,–,–
O=C(CNC(=O)c1ccccc1F)OC(C(=O)Nc1cc(C(F)(F)F)ccc1Cl)c1ccccc1 (stereo not drawn),·,·,–,·,-5.4,–
O=C(CC1SCCNC1=O)Nc1cc(Cl)cc(Cl)c1 (stereo not drawn),–,47,–,–,·,–
CCN(CC)c1ccc(NC(=O)C2=CCN(S(=O)(=O)c3ccc(F)cc3)CC2)c(C)c1,·,·,–,·,·,–
Cc1cc(C)nc(SCc2nnc(SCC(=O)Nc3c(C)cccc3C)o2)n1,–,–,–,–,–,–
Nc1nc(-c2ccc(Br)s2)c(Br)s1,–,–,–,–,–,–
O=C(CSCc1cnn(-c2ccccc2)c1-n1cccc1)N1CCN(Cc2ccccc2)CC1,–,–,–,–,–,–
COc1cc(/C=C(/C#N)C(=O)Nc2ccc(C)cc2)ccc1Oc1nc(Cl)ncc1F,·,·,–,·,·,–
Cc1ccc(C(=O)CN2/C(=C(\O)c3ccccc3)C(=O)c3ccccc3S2(=O)=O)c(C)c1,–,–,–,24,-5.9,–
CC(C)CC(=O)Nc1nc(=S)ss1,–,–,–,–,-5.6,–
Fc1ccccc1Cc1nnc2n1N=C(c1ccc(Cl)cc1)CS2,–,–,–,–,–,–
O=C(CC1Nc2ccccc2NC1=O)Nc1cc(Cl)cc(Cl)c1 (stereo not drawn),–,–,3.6,–,–,1.9
Cc1ccc2[nH]c(=O)c(CN(Cc3ccco3)S(=O)(=O)c3c(C)ccc4nsnc34)cc2c1,–,–,–,–,–,–
COc1cccc(-c2nn(-c3ccccc3)cc2C(=O)n2nnc3ccccc32)c1,–,–,–,19,–,–
CCOC(=O)C1C(c2ccc(O)c(OC)c2)NC(=S)NC1(O)C(F)(F)F (stereo not drawn),·,·,–,·,·,–
O=C(c1ccco1)N1CCN(CC(=O)N2c3ccccc3CCc3ccccc32)CC1,–,–,–,–,–,–
O=C(CNS(=O)(=O)c1ccc(Br)s1)NCC1COc2ccccc2O1 (stereo not drawn),–,–,–,–,–,–
SMILES,HUVEC prolif 384,Fibroblast inh,HCT116 PTEN-null,H69AR inhibit,Cav32 inh,bCat KO growth
CCCc1[nH]nc2c1C(c1cn[nH]c1-c1ccc(F)cc1)C(C#N)=C(N)O2 (stereo not drawn),–,–,–,32,·,–
CC(=O)Nc1ccc(C(=O)Nc2ccc(S(=O)(=O)N3CCCC3)cc2)cc1,–,·,–,–,–,–
CCOC(=O)c1ccc(N/C=C/C(=O)c2ccc(OC)c(OC)c2)cc1,·,·,–,·,–,–
CCN(CC)C(c1ccc(F)cc1)c1nnnn1C1CCCCC1 (stereo not drawn),–,–,–,–,-5.02,–
COc1cc(NC(=S)N2CCN(C(=O)C3CCCO3)CC2)c(OC)cc1Cl (stereo not drawn),·,·,–,·,·,–
CCCN(CC(=O)Nc1cc(Cl)cc(Cl)c1)CC(=O)Nc1ccc(F)c(F)c1F,·,·,–,·,·,–

# Assay outcomes: PubChem, several laboratories
